Changes are numbered by the printed parent chain. Numbers in names are those of the source.
B1: WT: full-length wild type RSK1 (1–735) (protein)
chain: MPLAQLKEPWPLMELVPLDPENGQTSGEEAGLQPSKDEGVLKEISITHHVKAGSEKADPSHFELLKVLGQGSFGKVFLVRKVTRPDSGHLYAMKVLKKATLKVRDRVRTKMERDILADVNHPFVVKLHYAFQTEGKLYLILDFLRGGDLFTRLSKEVMFTEEDVKFYLAELALGLDHLHSLGIIYRDLKPENILLDEEGHIKLTDFGLSKEAIDHEKKAYSFCGTVEYMAPEVVNRQGHSHSADWWSYGVLMFEMLTGSLPFQGKDRKETMTLILKAKLGMPQFLSTEAQSLLRALFKRNPANRLGSGPDGAEEIKRHVFYSTIDWNKLYRREIKPPFKPAVAQPDDTFYFDTEFTSRTPKDSPGIPPSAGAHQLFRGFSFVATGLMEDDGKPRAPQAPLHSVVQQLHGKNLVFSDGYVVKETIGVGSYSECKRCVHKATNMEYAVKVIDKSKRDPSEEIEILLRYGQHPNIITLKDVYDDGKHVYLVTELMRGGELLDKILRQKFFSEREASFVLHTIGKTVEYLHSQGVVHRDLKPSNILYVDESGNPECLRICDFGFAKQLRAENGLLMTPCYTANFVAPEVLKRQGYDEGCDIWSLGILLYTMLAGYTPFANGPSDTPEEILTRIGSGKFTLSGGNWNTVSETAKDLVSKMLHVDPHQRLTAKQVLQHPWVTQKDKLPQSQLSHQDLQLVKGAMAATYSALNSSKPTPQLKPIESSILAQRRVRKLPSTTL
modifications: left off: SmBiT, N-terminal, kept
B2: L714E: RSK1 mutant; eliminates the interaction between ERK and RSK (protein)
chain: B1 chain with L714E
modifications: left off: SmBiT, N-terminal, kept
B3: ΔC1: RSK1 with the last C-terminal residue truncated (1–734), no functional PBM (protein)
chain: MPLAQLKEPWPLMELVPLDPENGQTSGEEAGLQPSKDEGVLKEISITHHVKAGSEKADPSHFELLKVLGQGSFGKVFLVRKVTRPDSGHLYAMKVLKKATLKVRDRVRTKMERDILADVNHPFVVKLHYAFQTEGKLYLILDFLRGGDLFTRLSKEVMFTEEDVKFYLAELALGLDHLHSLGIIYRDLKPENILLDEEGHIKLTDFGLSKEAIDHEKKAYSFCGTVEYMAPEVVNRQGHSHSADWWSYGVLMFEMLTGSLPFQGKDRKETMTLILKAKLGMPQFLSTEAQSLLRALFKRNPANRLGSGPDGAEEIKRHVFYSTIDWNKLYRREIKPPFKPAVAQPDDTFYFDTEFTSRTPKDSPGIPPSAGAHQLFRGFSFVATGLMEDDGKPRAPQAPLHSVVQQLHGKNLVFSDGYVVKETIGVGSYSECKRCVHKATNMEYAVKVIDKSKRDPSEEIEILLRYGQHPNIITLKDVYDDGKHVYLVTELMRGGELLDKILRQKFFSEREASFVLHTIGKTVEYLHSQGVVHRDLKPSNILYVDESGNPECLRICDFGFAKQLRAENGLLMTPCYTANFVAPEVLKRQGYDEGCDIWSLGILLYTMLAGYTPFANGPSDTPEEILTRIGSGKFTLSGGNWNTVSETAKDLVSKMLHVDPHQRLTAKQVLQHPWVTQKDKLPQSQLSHQDLQLVKGAMAATYSALNSSKPTPQLKPIESSILAQRRVRKLPSTT
modifications: left off: SmBiT, N-terminal, kept

Tests used:
GOPC = test: NanoBiT protein-protein interaction assay; type: cell-based, human; settings: full-length proteins, serum-starved HEK293T, n=6, vs WT RSK1
Outline: (§1)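 Full-length RSK1 (N-terminal SmBiT) is paired with an N-terminal LgBiT fusion of the partner: ARHGEF12 isoform 2, GOPC isoform 2, PARD3B 1–913, or SYNJ2BP. Sensors are transiently co-expressed in HEK293T cells, which are serum-starved for 20 h from 4 h post-transfection and assayed with Nano-Glo at 24 h. Steady-state signal is referenced to the wild-type pair. For the EGF response (20 ng/ml, 60 min), signal is normalized to initial luminescence and to unstimulated furimazine decay. At least 6 replicates.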

MAGI1 = test: NanoBiT protein-protein interaction assay; type: cell-based, human; settings: full-length proteins, serum-starved HEK293T, n=6, vs WT RSK1
Outline: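 Full-length RSK1 (N-terminal SmBiT) is co-expressed with full-length MAGI1–LgBiT in HEK293T cells by FuGene HD transfection, then serum-starved for 20 h in CO2-independent medium. Cells are read with Nano-Glo 24 h post-transfection. Steady-state luminescence of mutant sensors is referenced to the wild-type pair. For the 20 ng/ml EGF response, signal is followed for 60 min and normalized to initial luminescence and to furimazine decay in unstimulated cells. At least 6 biological replicates.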

PARD3B = test: NanoBiT protein-protein interaction assay; type: cell-based, human; settings: PARD3B 1–913, serum-starved HEK293T, n=6, vs WT RSK1
Outline: as §1

SYNJ2BP = test: NanoBiT protein-protein interaction assay; type: cell-based, human; settings: full-length proteins, serum-starved HEK293T, n=6, vs WT RSK1
Outline: as §1

RhoA = test: G-LISA RhoA activation assay; type: cell-based; settings: RSK1/2 knockout HEK293T, n=4; for serum-stimulated RhoA activity: serum-starved, 20% serum 5 min
ARHGEF12 = test: NanoBiT protein-protein interaction assay; type: cell-based, human; settings: full-length proteins, serum-starved HEK293T, n=6, vs WT RSK1
Outline: as §1

Row | Molecule | steady-state luminescence of interaction sensor (GOPC) | steady-state luminescence of interaction sensor (MAGI1) | steady-state luminescence of interaction sensor (PARD3B) | steady-state luminescence of interaction sensor (SYNJ2BP) | serum-stimulated RhoA activity (RhoA) | basal RhoA activity (RhoA; transfected) | steady-state luminescence of interaction sensor (ARHGEF12)
1 | B1 | high luminescence signals | high luminescence signals | high luminescence signals | high luminescence signals | increased RhoA activity | increased level of basal RhoA activity | high luminescence signals
2 | B2 |  |  | decreased the luminescence outputs | decreased the luminescence outputs |  |  | 
3 | B3 | significantly reduced the luminescent signal | significantly reduced the luminescent signal | significantly reduced the luminescent signal | significantly reduced the luminescent signal | only minor increment |  | significantly reduced the luminescent signal
